Tests used:
Mus musculus [1] = experiment: Average weight change of BDF1 female mice at a dose of 1.6 mg/kg per injection; assay type: functional
Method in brief: (§1)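 BDF1 female mice implanted ip with 10^6 ascites leukemia cells, then given the aziridinomitosene on day 1 only, six mice per dose. Average weight change is the weight difference between the treated and control groups.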

P388 [2] = experiment: Minimum effective dose determined against P-388 Murine leukemia in BDF1 female mice.; assay type: functional; conditions: Mus musculus, read-out: MED
P388 [3] = experiment: Compound was tested for antitumor activity against P388 Murine leukemia in BDF1 female mice at a dose of 1.6 mg/kg per injection (MST treated / MST control x 100); assay type: functional, Mus musculus
Method in brief: (§2)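 P388 ascites cells (10^6) implanted ip into BDF1 female mice. Aziridinomitosene given on day 1 only, six mice per dose; ten saline-treated mice on day 1 only as controls. Read-out is median survival time in days, %T/C = MST treated/MST control × 100, with 125 taken as significant. Mitomycin C run as a positive control at its optimal dose.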

P388 [4] = experiment: (§3) Compound was tested for antitumor activity against P388 Murine leukemia in BDF1 female mice at a dose of 12.8 mg/kg per injection; assay type: functional, Mus musculus; parameters: unit not given here; method in brief: as §2
Mus musculus [5] = experiment: Average weight change of BDF1 female mice at a dose of 0.8 mg/kg per injection; assay type: functional; method in brief: as §1
P388 [6] = experiment: Compound was tested for antitumor activity against P388 Murine leukemia in BDF1 female mice at a dose of 0.8 mg/kg per injection; assay type: functional, Mus musculus; method in brief: as §2
Mus musculus [7] = experiment: Average weight change of BDF1 female mice at a dose of 6.4 mg/kg per injection; assay type: functional; method in brief: as §1
[8] = Partition coefficient (logP); assay type: physicochemical; conditions: octanol/water
P388 [9] = experiment: Compound was tested for antitumor activity against P388 Murine leukemia in BDF1 female mice at a dose of 6.4 mg/kg per injection; assay type: functional, Mus musculus; method in brief: as §2
Mus musculus [10] = experiment: Average weight change of BDF1 female mice at a dose of 3.2 mg/kg per injection; assay type: functional; method in brief: as §1
P388 [11] = experiment: Compound was tested for antitumor activity against P388 Murine leukemia in BDF1 female mice at a dose of 3.2 mg/kg per injection; assay type: functional, Mus musculus; method in brief: as §2
Mus musculus [12] = experiment: Average weight change of BDF1 female mice at a dose of 12.8 mg/kg per injection; assay type: functional; method in brief: as §1
Mus musculus [13] = experiment: Average weight change of BDF1 female mice at a dose of 25.6 mg/kg per injection; assay type: functional; method in brief: as §1
P388 [14] = experiment: Compound was tested for antitumor activity against P388 Murine leukemia in BDF1 female mice at a dose of 1.6 mg/kg per injection given as MST treated / MST control x 100; assay type: functional, Mus musculus; method in brief: as §2
P388 [15] = experiment: Compound was tested for antitumor activity against P388 Murine leukemia in BDF1 female mice at a dose of 25.6 mg/kg per injection; assay type: functional, Mus musculus; method in brief: as §2
P388 [16] = experiment: as §3; assay type: functional, Mus musculus; method in brief: as §2
L1210 [17] = experiment: Compound was tested for antitumor activity against L-1210 Murine leukemia in BDF1 female mice at a dose of 3 mg/kg per injection; assay type: functional, Mus musculus
Method in brief: (§4)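 L-1210 leukemia, NCI protocol: 10^6 ascites cells implanted ip into BDF1 female mice. Six mice per dose, single dose on day 1 only, with a 36-mouse control group. Read-out is median survival time (MST), reported as %T/C = MST treated/MST control × 100, with 125 taken as significant. Average weight change is treated minus control weight.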

Mus musculus [18] = experiment: Average weight change of BDF1 female mice at a dose of 6 mg/kg per injection; assay type: functional; method in brief: as §1
Mus musculus [19] = experiment: Average weight change of BDF1 female mice at a dose of 12 mg/kg per injection; assay type: functional; method in brief: as §1
Mus musculus [20] = experiment: Average weight change of BDF1 female mice at a dose of 3 mg/kg per injection; assay type: functional; method in brief: as §4
L1210 [21] = experiment: Compound was tested for antitumor activity against L-1210 Murine leukemia in BDF1 female mice at a dose of 12 mg/kg per injection; assay type: functional, Mus musculus
Method in brief: (§5)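 L-1210 run per NCI protocol. 10^6 ascites cells implanted ip into BDF1 female mice. Aziridinomitosene given on day 1 only, six mice per dose, with a control group of 36 mice. Median survival time in days is recorded, and %T/C = MST treated/MST control × 100, with 125 taken as significant.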

L1210 [22] = experiment: Compound was tested for antitumor activity against L-1210 Murine leukemia in BDF1 female mice at a dose of 6 mg/kg per injection; assay type: functional, Mus musculus; method in brief: as §5
Mus musculus [23] = experiment: Average weight change of BDF1 female mice at a dose of 1.5 mg/kg per injection; assay type: functional; method in brief: as §4
L1210 [24] = experiment: Compound was tested for antitumor activity against L-1210 Murine leukemia in BDF1 female mice at a dose of 1.5 mg/kg per injection; assay type: functional, Mus musculus; method in brief: as §4
L1210 [25] = experiment: Compound was tested for antitumor activity against L-1210 Murine leukemia in BDF1 female mice at a dose of 24 mg/kg per injection; assay type: functional, Mus musculus; method in brief: as §5
Mus musculus [26] = experiment: Average weight change of BDF1 female mice at a dose of 24 mg/kg per injection; assay type: functional; method in brief: as §1
Mus musculus [27] = experiment: Average weight change of BDF1 female mice at a dose of 48 mg/kg per injection; assay type: functional; method in brief: as §1
L1210 [28] = experiment: Compound was tested for antitumor activity against L-1210 Murine leukemia in BDF1 female mice at a dose of 48 mg/kg per injection; assay type: functional, Mus musculus; method in brief: as §5
P388 [29] = experiment: Compound was tested for antitumor activity against P388 Murine leukemia in BDF1 female mice at a dose of 3.2 mg/kg per injection (MST treated / MST control x 100); assay type: functional, Mus musculus; method in brief: as §2
P388 [30] = experiment: Compound was tested for antitumor activity against P388 Murine leukemia in BDF1 female mice at a dose of 1.6 mg/kg per injection; assay type: functional, Mus musculus; method in brief: as §2
Mus musculus [31] = experiment: Average weight change of BDF1 female mice at a dose of 51.2 mg/kg per injection; assay type: functional; method in brief: as §1
P388 [32] = experiment: Compound was tested for antitumor activity against P388 Murine leukemia in BDF1 female mice at a dose of 51.2 mg/kg per injection; assay type: functional, Mus musculus; method in brief: as §2

SMILES | Weight change (Mus musculus [1]) | minimal effective dose (P388 [2]) | MST (P388 [4]) | Weight change (Mus musculus [7]) | logP [8] | MST (P388 [9]) | Weight change (Mus musculus [10]) | Weight change (Mus musculus [12]) | Weight change (Mus musculus [13]) | T/C (P388 [14]) | MST (P388 [15]) | MST (P388 [16]) | Weight change (Mus musculus [18]) | Weight change (Mus musculus [19]) | T/C (P388 [29]) | further results
COC1=C(C)C(=O)c2c(c(COC(N)=O)c3n2CC2C3N2C)C1=O (stereo unspecified) | -0.2 g | 0.8 mg/kg | 213 | -0.3 g | 1.28 | 213 days | 0.5 g | -1.7 g | – | – | – | – | – | – | – | T/C (P388 [3]): 156%; Weight change (Mus musculus [5]): 0.8 g; MST (P388 [6]): 150 days; MST (P388 [11]): 188 days
CC1=C(N)C(=O)c2c(COC(N)=O)c3n(c2C1=O)CC1C3N1C (stereo unspecified) | – | – | – | – | – | – | – | -0.4 g | -0.1 g | 211% | 100 % T/C | 100 days | – | – | – | –
CO[C@@]12[C@H](COC(N)=O)C3=C(C(=O)C(C)=C(N)C3=O)N1C[C@@H]1N[C@@H]12 [MITOMYCIN] | – | – | – | – | – | – | – | – | – | – | – | – | -3.3 g | -4.8 g | – | T/C (L1210 [17]): 118%; Weight change (Mus musculus [20]): -0.9 g; % T/C (L1210 [21]): 118%; % T/C (L1210 [22]): 146%; Weight change (Mus musculus [23]): -0.8 g; T/C (L1210 [24]): 116%
CC1=C(N)C(=O)c2c(COC(N)=O)c3n(c2C1=O)CC1NC31 (stereo unspecified) | – | 25.6 mg/kg | – | -1.2 g | 0.23 | 117 %T/C | – | -0.8 g | -0.8 g | 211% | 128 % T/C | 117 days | 0.1 g | 0 g | – | MST (L1210 [25]): 100 days; T/C (L1210 [21]): 100%; Weight change (Mus musculus [26]): -0.3 g; Weight change (Mus musculus [27]): 0.2 g; MST (L1210 [28]): 94 days; T/C (L1210 [22]): 100%
COC1=C(C)C(=O)c2c(c(COC(N)=O)c3n2CC2NC32)C1=O (stereo unspecified) | – | 12.8 mg/kg | 139 | 0 g | 0.87 | 122 %T/C | -0.4 g | -0.8 g | -0.4 g | – | 167 % T/C | – | – | – | 122% | –
CC1=C(N2CC2)C(=O)c2c(COC(N)=O)c3n(c2C1=O)CC1C3N1C (stereo unspecified) | -1.3 g | 1.6 mg/kg | 172 | -1.1 g | 0.71 | 172 %T/C | 0 g | -1.9 g | -2.2 g | – | 239 % T/C | – | – | – | 117% | MST (P388 [30]): 122 days; Weight change (Mus musculus [31]): -2.5 g; MST (P388 [32]): 139 days

— ChEMBL document CHEMBL1123541, “Preparation and antitumor activity of 7-substituted 1,2-aziridinomitosenes” (J Med Chem, 1986)
